Assays:
Assay type in all cases: functional
Staphylococcus aureus [1] = assay: Antibacterial activity against Staphylococcus aureus assessed as bacterial growth at 0.1 mM after 20 hrs by turbidometry relative to control
How it was run: (§1)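 Tested at 1 × 10^-4 M in broth culture, a lower level chosen for limited solubility. Each inhibitor solution received a 2% inoculum of E. coli B or Staph. aureus stock culture. Incubated 20 hr at 37°C, then growth read as turbidity at 500 nm against untreated controls.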

Escherichia coli [2] = assay: Antibacterial activity against Escherichia coli B assessed as bacterial growth at 0.1 mM after 20 hrs by turbidometry relative to control; how it was run: as §1
Escherichia coli [3] = assay: Antibacterial activity against Escherichia coli B assessed as bacterial growth at 1 mM after 20 hrs by turbidometry relative to control
How it was run: (§2)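 Broth culture of E. coli B or Staph. aureus at inhibitor concentration 1 × 10^-3 M. Inoculum was 2% of stock culture added to each inhibitor solution. After 20 hr incubation at 37°C, turbidity was read at 500 nm and compared with controls.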

Staphylococcus aureus [4] = assay: Antibacterial activity against Staphylococcus aureus assessed as bacterial growth at 1 mM after 20 hrs by turbidometry relative to control; how it was run: as §2

SMILES	Activity (Staphylococcus aureus [1])	Activity (Escherichia coli [2])	Activity (Escherichia coli [3])	Activity (Staphylococcus aureus [4])
O=C(O)/C=C/c1c[nH]c(=O)[nH]c1=O	90%	90%		
O=C(CO)c1c[nH]c(=O)[nH]c1=O			90%	90%
C[N+](C)(C)CC(=O)c1c[nH]c(=O)[nH]c1=O.[Br-]			90%	90%
Nc1nc(-c2c[nH]c(=O)[nH]c2=O)cs1			90%	90%
O=c1[nH]cc(-c2c[nH]cn2)c(=O)[nH]1	90%	90%		
O=c1[nH]cc(-c2ncc[nH]2)c(=O)[nH]1	90%	90%		

From ChEMBL document CHEMBL3272251, “Synthesis of 5-substituted uracil derivatives” (1976)
